ASAP1 inh = ASAP1 ArfGAP inhibition | 360,000 compounds, 0.19% hits | Q9ULH1 | ASAP1-stimulated ARF1 GTP hydrolysis, GDP FP detection | inhibition, % at 16.5 µM; in the data active means inhibition above about 25%;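 further: 0% = vehicle with enzyme and substrate and 100% = no enzyme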
A3G deaminase = blocks human APOBEC3G single-stranded DNA deamination; recombinant A3G, ssDNA deamination FAM/TAMRA fluorescence; 330,000 compounds, 0.28% hits; Q9HC16; AID 493012; inhibition, % at 20 µM;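 active means inhibition of at least 40% at 20 µM, with no more than 30% in the related APOBEC3A deaminase screen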;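 further: plate controls were DMSO wells with A3G for no effect and wells lacking A3G enzyme for full effect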
Target sequence (Q9HC16 whole entry, looked up): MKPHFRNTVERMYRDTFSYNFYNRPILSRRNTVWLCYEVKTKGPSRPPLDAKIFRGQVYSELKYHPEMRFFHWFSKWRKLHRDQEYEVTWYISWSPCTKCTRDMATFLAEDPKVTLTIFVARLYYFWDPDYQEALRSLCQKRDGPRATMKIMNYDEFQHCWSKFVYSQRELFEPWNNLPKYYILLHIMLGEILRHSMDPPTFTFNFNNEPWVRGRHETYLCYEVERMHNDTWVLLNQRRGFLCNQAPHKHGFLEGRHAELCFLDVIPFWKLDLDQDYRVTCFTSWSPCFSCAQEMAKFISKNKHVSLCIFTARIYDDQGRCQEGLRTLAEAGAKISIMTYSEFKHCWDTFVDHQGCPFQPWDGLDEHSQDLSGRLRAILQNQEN
Statin myotox sup = suppression of simvastatin myotoxicity | 330,000 compounds, 0.78% hits | C2C12 myotubes + simvastatin, ATP luminescence, 48 h; scaled: DMSO 0, geranylgeraniol control 100 | rescue of ATP level, % at 7.49 µM;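 active means mean ATP rescue above about 67%, or every replicate alone reaching that limit, limit read from the data, passing the limit was not always enough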;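 further: myotubes were challenged with 10 µM simvastatin during compound exposure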
A3A deaminase = human APOBEC3A DNA deaminase inhibition; P31941; recombinant A3A, FAM/TAMRA ssDNA deamination fluorescence; inhibition, % at 20 µM; 330,000 compounds, 0.41% hits;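 active means at least 40% inhibition at 20 µM here, with at most 30% in a related deaminase screen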;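 further: plate controls were A3A with DMSO for no effect and wells lacking A3A enzyme for full effect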
ARFGAP1 inh = inhibitors of rat ARFGAP1; Q62848; Arfgap1-stimulated ARF1 GTP hydrolysis, GDP FP detection; 360,000 compounds, 0.26% hits; AID 651572; inhibition, % at 16.5 µM;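 active means inhibition above a per-plate limit, mean inhibition of low control wells plus 3 SD, cut at about 25% in these data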;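 further: 0% = DMSO wells with enzyme and 100% = wells lacking Arfgap1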
Target sequence (Q62848 1-136 limits assumed): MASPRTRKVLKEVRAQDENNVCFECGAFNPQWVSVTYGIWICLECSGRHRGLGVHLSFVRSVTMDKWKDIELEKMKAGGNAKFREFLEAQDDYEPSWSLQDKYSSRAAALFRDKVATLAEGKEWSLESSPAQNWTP
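Assay system: Rat Arfgap1 GAP domain (His6, aa 1-136), purified enzyme | Buffer or medium: HEPES 25 mM pH 7.5, NaCl 150 mM, MgCl2, DTT | Schedule: GTP hydrolysis reaction 2 h at 25 °C | Signal: FP of antibody-bound GDP Alexa 633 tracer, ex 620/em 688 nm | Measure: Percent inhibition of Arfgap1-stimulated GTP hydrolysis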
SUMO Mot1 rescue = SUMOylation pathway inhibition by Mot1-301 growth rescue | S. cerevisiae Mot1-301 growth rescue, ATP luminescence, 38.5C; percent above DMSO median, 100 means doubled | growth rescue, % at 18.8 µM | 320,000 compounds, 1% hits | AID 2716;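 active means every valid replicate shows activation above 250% relative to neutral control wells; inactive means the rest, any valid replicate at or below 250%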;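 further: OY570 slx delta 5 strain wells were the positive control but not used for scaling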
Starred values were filed as active, the others as inactive; x = no result given. Hits are enriched below; roughly 2.1% of the tested compounds scored in any of these assays.

SMILES | ASAP1 inh | A3G deaminase | Statin myotox sup | A3A deaminase | ARFGAP1 inh | SUMO Mot1 rescue
COc1ccc(CN(C)C[C@H]2Oc3ccc(NS(=O)(=O)c4ccc(Cl)cc4)cc3CC(=O)N([C@@H](C)CO)C[C@@H]2C)cc1 | x | x | 86* | x | x | x
CNC[C@@H]1Oc2ccc(NC(=O)Cn3cnnn3)cc2CC(=O)N([C@@H](C)CO)C[C@@H]1C | x | x | 1 | x | x | x
CCCNC(=O)[C@H]1[C@H](CO)[C@H]2Cn3c(ccc(-c4ccccc4OC)c3=O)[C@H]2N1CC | x | x | 2 | x | x | x
O=C(Nc1ccc(N2CCOCC2)c(S(=O)(=O)Nc2ccc(Cl)cc2)c1)c1ccc(=O)[nH]n1 | 5 | 8 | -3 | 37 | 0 | 16
CN(C)c1ccc(CN(C(=O)c2ccc(Cl)c([N+](=O)[O-])c2)C2CCS(=O)(=O)C2)cc1 (stereo not given) | -5 | 0 | -13 | -9 | -10 | 341*
COc1ccc(NC(=O)N2C[C@@H](O)COC[C@H]3O[C@@H](CC(=O)NC4Cc5ccccc5C4)CC[C@@H]32)cc1 | x | x | -7 | x | x | x
Cc1cccn2c(=O)c3cc(C(=O)NCCC4=CCCCC4)n(C)c3nc12 | -1 | -1 | 127* | -1 | -4 | 242
COc1cccc(C(=O)NNC(=O)C2CC(C)=C(C)CC2C(=O)O)c1 (stereo not given) | -12 | -4 | 99* | -3 | -1 | -9
O=C(COC(=O)c1cc(-c2ccc(Cl)s2)nc2ccccc12)NCc1ccco1 | 14 | -4 | x | 0 | 7 | 174
CC(=O)N(C)C[C@H]1Oc2cc(C#CCC(C)C)ccc2S(=O)(=O)N([C@H](C)CO)C[C@@H]1C | x | x | 8 | x | x | x
CCN(CC)c1ccc(C=C2C(=O)OC(C)(C(C)(C)C)OC2=O)cc1 (stereo not given) | 0 | -10 | 6 | -2 | -1 | 0
CCN(C(=O)CSc1nnc(-c2ccc(C)cc2)n1N)c1c(N)n(Cc2ccccc2)c(=O)[nH]c1=O | -1 | -10 | 8 | -4 | -17 | x
O=C(C[C@@H]1CC[C@H]2[C@@H](COC[C@H](O)CN2C(=O)c2ccccc2F)O1)NCc1ccc(Cl)cc1 | x | x | -12 | x | x | x
CCn1c(CNC(=O)c2cccs2)nnc1SCC(=O)Nc1cc(Cl)ccc1C | -1 | -4 | -27 | 1 | -1 | 15
O=C(Nc1ccc2c(c1)[C@H]1C[C@@H](CC(=O)N3CCc4ccccc4C3)O[C@H](CO)[C@H]1O2)C1CCC1 | x | x | -6 | x | x | x
O=C(N/N=C/c1ccccc1[N+](=O)[O-])C(=O)N1CCCC1 | -1 | -9 | x | -4 | -7 | 355*
O=C(C1CCN(S(=O)(=O)Cc2ccccc2)CC1)N1CCN(c2ncccn2)CC1 | -8 | 1 | x | 0 | 3 | 9
COc1ccc(C2NC(C(=O)O)Cc3c2[nH]c2ccccc32)cc1OC (stereo not given) | -8 | -5 | 116* | -4 | -12 | 37
Cn1c(CN2CCOCC2)nnc1SCc1ccccc1 | -22 | -7 | -3 | -4 | 4 | 0
CC1(C)CC(NC(=O)CCC2CCCC2)CC(C)(C)N1 | 3 | -5 | 106* | -2 | 13 | -10
COCC(=O)Nc1ccc2c(c1)C(=O)N(C)C[C@H](OC)[C@H](C)CN(Cc1ccccn1)[C@@H](C)CO2 | x | x | 1 | x | x | x
CC(NC(=O)COc1cccc(Br)c1)C(=O)O (stereo not given) | 1 | 1 | x | -3 | -5 | 997*
CCOC(=O)CN1C(=O)C(O)(CC(=O)c2cccc(OC)c2)c2ccccc21 (stereo not given) | 12 | -4 | -3 | -3 | 26* | -21
C[C@@H]1CN([C@H](C)CO)C(=O)c2cc(NS(=O)(=O)c3ccc(Cl)cc3)ccc2O[C@@H]1CN(C)Cc1ccc(C(=O)Nc2ccccc2N)cc1 | x | x | 97* | x | x | x
COc1ccccc1/C=C/C(=O)Nc1ccc(S(=O)(=O)Nc2cc(C)nc(C)n2)cc1 | -4 | -8 | -34 | -3 | 1 | 351*
SMILES | ASAP1 inh | A3G deaminase | Statin myotox sup | A3A deaminase | ARFGAP1 inh | SUMO Mot1 rescue
Cc1ccc2nc(SCC(=O)N(CC(C)C)c3c(N)n(CC(C)C)c(=O)[nH]c3=O)[nH]c2c1 | 3 | -10 | 101* | -5 | -4 | 3
COc1ccc(S(=O)(=O)Nc2ccc3c(c2)C(=O)N([C@@H](C)CO)C[C@@H](C)[C@H](CN(C)C(=O)Nc2cccc4ccccc24)OCCCC[C@H](C)O3)cc1 | x | x | 25 | x | x | x
COC(=O)Nc1ccc(S(=O)(=O)N2CCC(C(=O)NC3CCCCC3)CC2)cc1 | 7 | -16 | x | -8 | -8 | 308*
Cc1nn(C)c(C)c1NS(=O)(=O)c1ccc(Cl)s1 | 12 | -6 | 3 | -4 | -7 | -11
O=C(Nc1ccccc1Cl)N1[C@H](CO)[C@@H]2c3ccccc3NC[C@@H]21 | x | x | 12 | x | x | x
Cc1cccn2c(=O)c(C=O)c(N3CCCCCC3)nc12 | x | -1 | 101* | 3 | x | -28
O=C(Nc1ccc(F)c(F)c1)C1CCCN(S(=O)(=O)c2cnc[nH]2)C1 (stereo not given) | x | -4 | 97* | 2 | x | 11
NNC(=O)c1nn(-c2ccc(Cl)cc2)cc1O | -6 | -3 | 113* | -4 | 3 | -24
COC(=O)c1ccc2c(c1)C(C)(C)C(/C=C/c1ccc(O)cc1)=[N+]2C | 3 | 17 | x | 24 | -10 | 7
C=CCCCCCCCCc1nc(=S)[nH][nH]1 | 5 | -5 | 148* | -2 | 6 | -26
COc1ccc(S(=O)(=O)NCCC(=O)NCc2ccccc2)cc1 | 8 | -3 | 126* | 1 | -11 | 9
COc1ccc(N=C2S/C(=C\c3cc(C)n(C)c3C)C(=O)N2CC(C)C)cc1 | 5 | -4 | 156* | -3 | -3 | 417
Cc1ccc(Cc2c(C3CCCCC3)nc3c(C)cc(Br)cn23)cc1 | 2 | x | x | x | 7 | x
NS(=O)(=O)c1ccc(Nc2c([N+](=O)[O-])cncc2[N+](=O)[O-])cc1 | -4 | -6 | -9 | -3 | 2 | 3
Cc1ccc(NC(=O)CN(C)CC(=O)Nc2c(C)cccc2C)c(Br)c1 | 7 | 2 | 97* | 3 | -1 | 20
CCOC(=O)c1c(NC(=O)CSc2nc3c(c(=O)n(C)c(=O)n3C)n2C(C)C)sc(C)c1C | -6 | 1 | 3 | -6 | -7 | -9
O=C(C[C@H]1CC[C@H](NS(=O)(=O)c2cccc(F)c2)[C@@H](CO)O1)N1CCCCC1 | x | x | 4 | x | x | x
CCC(c1nnnn1C1CCCC1)N1CCN(c2ccccc2F)CC1 (stereo not given) | 10 | -6 | 124* | 0 | -2 | -19
Cc1ccc(NC(=O)COc2ccc(/C=N/NC(=O)CSCc3ccccc3)cc2)cc1 | -6 | 1 | -6 | 2 | 4 | -11
C[C@H](CO)N1C[C@H](C)[C@H](CN(C)C(=O)Nc2ccc(F)cc2)Oc2ccc(NC(=O)c3ccncc3)cc2C1=O | x | x | 4 | x | x | x
CCn1cc(C(=O)N2CCCC2)c(=O)c2cc(S(=O)(=O)N3CC(C)CC(C)C3)ccc21 (stereo not given) | -8 | -6 | -5 | -3 | -2 | 303*
CCCC(=O)Nc1ccc2c(c1)C(=O)N(C)C[C@@H](OC)[C@H](C)CN(Cc1ccncc1)[C@@H](C)CO2 | x | x | -2 | x | x | x
CCOC(=O)C1=C(C)N(CCCCCC(=O)O)C(=O)NC1c1ccccc1Cl (stereo not given) | 0 | -9 | 105* | -2 | -7 | 193

Assay outcomes as filed in PubChem.
